# Source: ChEMBL document CHEMBL1687728, “Daptomycin versus Friulimicin B: in-depth profiling of Bacillus subtilis cell envelope stress responses” (2009)
# The source made the active and inactive calls. No cut-off for these calls is given here.
# Legend:
# [1] = test system: Bacillus subtilis; assay: Induction of ywaC gene expression in Bacillus subtilis at 1 ug/ml by microarray analysis relative to untreated control; assay type: functional
# In short: (§1)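 B. subtilis cells harvested 10 min after antibiotic addition. Pellets were snap-frozen in liquid nitrogen, then RNA was prepared for microarray hybridization. Fold induction is taken against untreated control cells.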
# [2] = test system: Bacillus subtilis; assay: Induction of mreBH gene expression in Bacillus subtilis at 1 ug/ml by microarray analysis relative to untreated control; assay type: functional; in short: as §1
# [3] = test system: Bacillus subtilis; assay: Induction of ydaH gene expression in Bacillus subtilis at 1 ug/ml by microarray analysis relative to untreated control; assay type: functional; in short: as §1
# [4] = test system: Bacillus subtilis; assay: Induction of yqjL gene expression in Bacillus subtilis at 1 ug/ml by microarray analysis relative to untreated control; assay type: functional; in short: as §1
# [5] = test system: Bacillus subtilis; assay: Induction of bcrC gene expression in Bacillus subtilis at 1 ug/ml by microarray analysis relative to untreated control; assay type: functional; in short: as §1
# [6] = test system: Bacillus subtilis; assay: Induction of yrhH gene expression in Bacillus subtilis at 1 ug/ml by microarray analysis relative to untreated control; assay type: functional; in short: as §1
# [7] = test system: Bacillus subtilis; assay: Induction of liaIH gene expression in Bacillus subtilis at 1 ug/ml by microarray analysis relative to untreated control; assay type: functional; in short: as §1
# [8] = test system: Bacillus subtilis; assay: Induction of gerAAABAC gene expression in Bacillus subtilis at 1 ug/ml by microarray analysis relative to untreated control; assay type: functional; in short: as §1
# [9] = test system: Bacillus subtilis; assay: Induction of ybeF gene expression in Bacillus subtilis at 1 ug/ml by microarray analysis relative to untreated control; assay type: functional; in short: as §1
# [10] = test system: Bacillus subtilis; assay: Induction of sigM-yhdLK gene expression in Bacillus subtilis at 1 ug/ml by microarray analysis relative to untreated control; assay type: functional; in short: as §1
# [11] = test system: Bacillus subtilis; assay: Induction of yjbC-spx gene expression in Bacillus subtilis at 1 ug/ml by microarray analysis relative to untreated control; assay type: functional; in short: as §1
# [12] = test system: Bacillus subtilis; assay: Induction of sms-yacKL gene expression in Bacillus subtilis at 1 ug/ml by microarray analysis relative to untreated control; assay type: functional; in short: as §1
# [13] = test system: Bacillus subtilis; assay: Induction of radC gene expression in Bacillus subtilis at 1 ug/ml by microarray analysis relative to untreated control; assay type: functional; in short: as §1
# [14] = test system: Bacillus subtilis; assay: Induction of ypuA gene expression in Bacillus subtilis at 1 ug/ml by microarray analysis relative to untreated control; assay type: functional; in short: as §1
# [15] = test system: Bacillus subtilis; assay: Induction of ypbG gene expression in Bacillus subtilis at 1 ug/ml by microarray analysis relative to untreated control; assay type: functional; in short: as §1
# [16] = test system: Bacillus subtilis; assay: Induction of ypuD gene expression in Bacillus subtilis at 1 ug/ml by microarray analysis relative to untreated control; assay type: functional; in short: as §1
# [17] = test system: Bacillus subtilis; assay: Induction of ycgRQ gene expression in Bacillus subtilis at 1 ug/ml by microarray analysis relative to untreated control; assay type: functional; in short: as §1
# [18] = test system: Bacillus subtilis; assay: Induction of yrhIJ gene expression in Bacillus subtilis at 1 ug/ml by microarray analysis relative to untreated control; assay type: functional; in short: as §1
# [19] = test system: Bacillus subtilis; assay: Induction of sigV-yrhM gene expression in Bacillus subtilis at 1 ug/ml by microarray analysis relative to untreated control; assay type: functional; in short: as §1
# [20] = test system: Bacillus subtilis; assay: Induction of yfnI gene expression in Bacillus subtilis at 1 ug/ml by microarray analysis relative to untreated control; assay type: functional; in short: as §1
# [21] = test system: Bacillus subtilis; assay: Induction of yebC gene expression in Bacillus subtilis at 1 ug/ml by microarray analysis relative to untreated control; assay type: functional; in short: as §1
# [22] = test system: Bacillus subtilis; assay: Induction of yppC gene expression in Bacillus subtilis at 1 ug/ml by microarray analysis relative to untreated control; assay type: functional; in short: as §1
# [23] = test system: Bacillus subtilis; assay: Induction of ywnJ gene expression in Bacillus subtilis at 1 ug/ml by microarray analysis relative to untreated control; assay type: functional; in short: as §1
# [24] = test system: Bacillus subtilis; assay: Induction of ywtF gene expression in Bacillus subtilis at 1 ug/ml by microarray analysis relative to untreated control; assay type: functional; in short: as §1
# [25] = test system: Bacillus subtilis; assay: Induction of pbpI gene expression in Bacillus subtilis at 1 ug/ml by microarray analysis relative to untreated control; assay type: functional; in short: as §1
# [26] = test system: Bacillus subtilis; assay: Induction of rodA gene expression in Bacillus subtilis at 1 ug/ml by microarray analysis relative to untreated control; assay type: functional; in short: as §1
# [27] = test system: Bacillus subtilis; assay: Induction of ylxW gene expression in Bacillus subtilis at 1 ug/ml by microarray analysis relative to untreated control; assay type: functional; in short: as §1
# [28] = test system: Bacillus subtilis; assay: Induction of yoxD gene expression in Bacillus subtilis at 1 ug/ml by microarray analysis relative to untreated control; assay type: functional; in short: as §1
# [29] = test system: Bacillus subtilis; assay: Induction of yqiG gene expression in Bacillus subtilis at 1 ug/ml by microarray analysis relative to untreated control; assay type: functional; in short: as §1
# [30] = test system: Bacillus subtilis; assay: Induction of yjbQ gene expression in Bacillus subtilis at 1 ug/ml by microarray analysis relative to untreated control; assay type: functional; in short: as §1
# [31] = test system: Bacillus subtilis; assay: Induction of sigM gene expression in Bacillus subtilis by real-time RT-PCR; assay type: functional
# In short: (§2)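 Transcript levels measured by one-step real-time RT-PCR with SYBR green detection. Fold change is given as mean ± standard deviation of two independent experiments.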
# [32] = test system: Bacillus subtilis; assay: Induction of sigV gene expression in Bacillus subtilis by real-time RT-PCR; assay type: functional; in short: as §2
# [33] = test system: Bacillus subtilis; assay: Induction of sigW gene expression in Bacillus subtilis by real-time RT-PCR; assay type: functional; in short: as §2
# [34] = test system: Bacillus subtilis; assay: Induction of sigX gene expression in Bacillus subtilis by real-time RT-PCR; assay type: functional; in short: as §2
# [35] = test system: Bacillus subtilis; assay: Induction of sigY gene expression in Bacillus subtilis by real-time RT-PCR; assay type: functional; in short: as §2
# [36] = test system: Bacillus subtilis; assay: Induction of sigZ gene expression in Bacillus subtilis by real-time RT-PCR; assay type: functional; in short: as §2
# [37] = test system: Bacillus subtilis; assay: Induction of ylaC gene expression in Bacillus subtilis by real-time RT-PCR; assay type: functional; in short: as §2
# [38] = test system: Bacillus subtilis; assay: Induction of liaH gene expression in Bacillus subtilis by real-time RT-PCR; assay type: functional; in short: as §2
# [39] = test system: Bacillus subtilis; assay: Induction of promoter liaI in Bacillus subtilis at 0.5 to 2 ug/ml; assay type: functional, organism-based
# In short: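 PliaI promoter activity read by β-galactosidase assay in strain BFS2470 (W168 liaI::pMUTIN). Antibiotic concentrations spanned 4 orders of magnitude.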
compound,measurement,setting,value
CCCCCCCCCC(=O)N[C@@H](Cc1c[nH]c2ccccc12)C(=O)N[C@H](CC(N)=O)C(=O)N[C@@H](CC(=O)O)C(=O)N[C@@H]1C(=O)NCC(=O)N[C@@H](CCCN)C(=O)N[C@@H](CC(=O)O)C(=O)N[C@H](C)C(=O)N[C@@H](CC(=O)O)C(=O)NCC(=O)N[C@H](CO)C(=O)N[C@@H]([C@H](C)CC(=O)O)C(=O)N[C@@H](CC(=O)c2ccccc2N)C(=O)O[C@@H]1C,fold change (FC),[1],4.5
same,fold change (FC),[2],3.9
same,fold change (FC),[3],3.3
same,fold change (FC),[4],3.3
same,fold change (FC),[5],3.3
same,fold change (FC),[6],3.1
same,fold change (FC),[7],429
same,fold change (FC),[8],15
same,fold change (FC),[9],4.6
same,Activity,[10],inactive
same,Activity,[11],inactive
same,Activity,[12],inactive
same,Activity,[13],inactive
same,Activity,[14],inactive
same,Activity,[15],inactive
same,Activity,[16],inactive
same,Activity,[17],inactive
same,Activity,[18],inactive
same,Activity,[19],inactive
same,Activity,[20],inactive
same,Activity,[21],inactive
same,Activity,[22],inactive
same,Activity,[23],inactive
same,Activity,[24],inactive
same,Activity,[25],inactive
same,Activity,[26],inactive
same,Activity,[27],inactive
same,Activity,[28],inactive
same,Activity,[29],inactive
same,Activity,[30],inactive
same,fold change (FC),[31],2.4
same,fold change (FC),[32],2.4
same,fold change (FC),[33],1.4
same,fold change (FC),[34],0.8
same,fold change (FC),[35],0.9
same,fold change (FC),[36],1
same,fold change (FC),[37],1
same,fold change (FC),[38],1170
same,Activity,[39],Active
CC(C)CCCCCCC/C=C\CC(=O)N[C@@H](CC(N)=O)C(=O)N[C@@H]1C(=O)N2CCCC[C@@H]2C(=O)N[C@@H]([C@H](C)C(=O)O)C(=O)N[C@@H](CC(=O)O)C(=O)NCC(=O)N[C@@H](CC(=O)O)C(=O)NCC(=O)N[C@H]([C@H](C)N)C(=O)N[C@@H](C(C)C)C(=O)N2CCC[C@H]2C(=O)N[C@@H]1C [FRIULIMICIN B],fold change (FC),[1],8.7
same,fold change (FC),[2],3.1
same,fold change (FC),[3],9.1
same,fold change (FC),[4],8.9
same,fold change (FC),[5],8.2
same,fold change (FC),[6],8.5
same,Activity,[7],inactive
same,Activity,[8],inactive
same,Activity,[9],inactive
same,fold change (FC),[10],7.4
same,fold change (FC),[11],7.2
same,fold change (FC),[12],7.1
same,fold change (FC),[13],6.9
same,fold change (FC),[14],6.5
same,fold change (FC),[15],6.4
same,fold change (FC),[16],6.2
same,fold change (FC),[17],5.9
same,fold change (FC),[18],5.7
same,fold change (FC),[19],5.1
same,fold change (FC),[20],4.7
same,fold change (FC),[21],4.1
same,fold change (FC),[22],4.1
same,fold change (FC),[23],4.1
same,fold change (FC),[24],3.9
same,fold change (FC),[25],3.8
same,fold change (FC),[26],3.8
same,fold change (FC),[27],3.5
same,fold change (FC),[28],3.7
same,fold change (FC),[29],3.4
same,fold change (FC),[30],3.4
same,fold change (FC),[31],8.7
same,fold change (FC),[32],7.4
same,fold change (FC),[33],0.9
same,fold change (FC),[34],0.8
same,fold change (FC),[35],1.8
same,fold change (FC),[36],1.2
same,fold change (FC),[37],2.9
same,fold change (FC),[38],0.9
